Source: ChEMBL document CHEMBL1629587, “Discovery of a small-molecule inhibitor of {beta}-1,6-glucan synthesis” (2009)
Values after ≈ are worked out from the molar mass of the structure shown. Active and inactive are the calls of the source. The rule behind the calls is not given here.

What was measured:
Saccharomyces cerevisiae [1] = experiment: Inhibition of mannan synthesis in Saccharomyces cerevisiae AY-10 assessed as reduction in [14C]glucose incorporation at 0.078 to 1.25 ug/ml after 1 hr; assay type: functional, organism-based
Outline: (§1)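 Exponential cells in RPMI 1640 at A595 about 0.6, pulse-labelled with [14C]glucose 2 μCi/ml plus drug at 30°C, sampled at 1 and 3 h. Cell wall fractionated: mannan from 3% NaOH extracts at 80°C by Fehling's reaction; residue digested with Zymolyase 100T (1 mg/ml), insoluble part = chitin; β-1,3-glucan = total glucan minus dialysed β-1,6-glucan. Scintillation counting; % change versus untreated.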

Nakaseomyces glabratus [2] = experiment: Fungistatic activity aganist Candida glabrata IFO0622assessed as growth inhibition at 1 to 16 ug/ml by time-kill study; assay type: functional, organism-based; conditions: IFO0622
Outline: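 Exponentially growing cells suspended at 1 × 10^4 cells/ml in RPMI 1640 with or without drug, shaken gently at 30°C; samples taken at 2, 4, 8, 24 and 48 h, diluted and spread on SDA, colonies counted after overnight incubation at 30°C to give viable cell numbers.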

Escherichia coli = experiment: Antibacterial activity against Escherichia coli NIHJ; assay type: functional
Candida tropicalis = experiment: Antifungal activity against Candida tropicalis TIMM0313 after 24 hrs by microdilution method; assay type: functional; conditions: TIMM0313, 24 h
Outline: (§2)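 CLSI broth microdilution run at 30°C instead of standard temperature; starting inoculum 1 × 10^3 to 3 × 10^3 cells/ml; DMSO under 1% final. Endpoints: MIC-0 = lowest concentration giving an optically clear well; MIC-2 = 50% drop versus drug-free control in absorbance at 570 nm with alamar blue redox indicator, used because treated cells clump.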

Saccharomyces cerevisiae [3] = experiment: Fungicidal activity against Saccharomyces cerevisiae CT-1a mutant after 24 hrs by microdilution method; assay type: functional
Candida albicans [4] = experiment: Inhibition of hyphal elongation of Candida albicans ATCC 24433 at 4 ug/ml after 6 hrs by microscopy; assay type: functional, organism-based
Outline: (§3)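 Hyphae induced in HFM-7 medium (Lee's medium also used) on type I collagen-coated wells, drug 0, 1, 4 or 16 μg/ml; static culture at 37°C, viewed by light microscopy after 6 h or 24 h.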

Candida albicans [5] = experiment: Inhibition of hyphal elongation of Candida albicans ATCC 24433 at 16 ug/ml after 6 hrs by microscopy; assay type: functional, organism-based; outline: as §3
Saccharomyces cerevisiae [6] = experiment: […] activity against Saccharomyces cerevisiae AY-10 transformed with pRS416-13 carrying ADP1 gene after 24 hrs by microdilution method; assay type: functional; conditions: AY-10, 24 h
Aspergillus fumigatus = experiment: Antifungal activity against Aspergillus fumigatus ATCC 36607 after 24 hrs by microdilution method; assay type: functional; conditions: ATCC 36607, 24 h; outline: as §2
PC-6 = experiment: Cytotoxicity against human PC6 cells; assay type: functional
Outline: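 Human PC-6 lung cancer cells; growth inhibition read as GI50; DMSO kept below 0.5% final for human cells.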

Saccharomyces cerevisiae [7] = experiment: Fungicidal activity against Saccharomyces cerevisiae CT-2a mutant after 24 hrs by microdilution method; assay type: functional
Candida albicans [8] = experiment: Antifungal activity against Candida albicans ATCC MYA-573 after 24 hrs by microdilution method; assay type: functional; conditions: ATCC MYA-573, 24 h; outline: as §2
Nakaseomyces glabratus [9] = experiment: Fungicidal activity against Candida glabrata IFO0622 after 24 hrs by microdilution method; assay type: functional; conditions: IFO0622, 24 h
Outline: (§4)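 Fungicidal concentration: after the MIC plate read, 4 μl from each well transferred into 200 μl MOPS-buffered RPMI, incubated 24 h at 30°C; MFC = lowest drug concentration with no visible growth.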

Saccharomyces cerevisiae [10] = experiment: Induction of multibudding phenotype in Saccharomyces cerevisiae YPH500 after 18 hrs by microscopy; assay type: functional, organism-based
Outline: (§5)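 Exponential-phase cells suspended in RPMI 1640 with or without drug (2 μg/ml shown), shaken gently 18 h at 30°C, fixed in 3% glutaraldehyde in 0.1 M phosphate buffer, inspected by inverted light microscopy.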

Saccharomyces cerevisiae [11] = experiment: Fungicidal activity against Saccharomyces cerevisiae YPH500 after 24 hrs by microdilution method; assay type: functional; conditions: YPH500, 24 h; outline: as §4
Saccharomyces cerevisiae [12] = experiment: […] activity against Saccharomyces cerevisiae AY-10 after 24 hrs by microdilution method; assay type: functional; conditions: AY-10, 24 h
Saccharomyces cerevisiae [13] = experiment: Fungicidal activity against Saccharomyces cerevisiae AY-10-R4 mutant after 24 hrs by microdilution method; assay type: functional; conditions: AY-10-R4, 24 h
Aspergillus terreus = experiment: Antifungal activity against Aspergillus terreus ATCC 28301 after 24 hrs by microdilution method; assay type: functional; conditions: ATCC 28301, 24 h; outline: as §2
Pichia kudriavzevii = experiment: Antifungal activity against Candida krusei TIMM0269 after 24 hrs by microdilution method; assay type: functional; conditions: TIMM0269, 24 h; outline: as §2
Candida parapsilosis = experiment: Antifungal activity against Candida parapsilosis IFO1396 after 24 hrs by microdilution method; assay type: functional; conditions: Lodderomyces parapsilosis, IFO1396, 24 h; outline: as §2
Saccharomyces cerevisiae [14] = experiment: Fungicidal activity against Saccharomyces cerevisiae AY-10-R16 mutant after 24 hrs by microdilution method; assay type: functional; conditions: AY-10-R16, 24 h
Saccharomyces cerevisiae [15] = experiment: Fungicidal activity against Saccharomyces cerevisiae AY-10-R11 mutant after 24 hrs by microdilution method; assay type: functional; conditions: AY-10-R11, 24 h
Saccharomyces cerevisiae [16] = experiment: Inhibition of chitin synthesis in Saccharomyces cerevisiae AY-10 assessed as reduction in [14C]glucose incorporation at 0.078 to 1.25 ug/ml after 1 hr; assay type: functional, organism-based; outline: as §1
Cryptococcus neoformans = experiment: Antifungal activity against Cryptococcus neoformans ATCC 90112 at 32 ug/ml after 24 hrs by microdilution method; assay type: functional, organism-based; outline: as §2
Saccharomyces cerevisiae [17] = experiment: […] activity against Saccharomyces cerevisiae AY-10 transformed with empty vector pRS416 after 24 hrs by microdilution method; assay type: functional; conditions: AY-10, 24 h
Kluyveromyces marxianus = experiment: Antifungal activity against Candida kefyr ATCC 46764 after 24 hrs by microdilution method; assay type: functional; conditions: ATCC 46764, 24 h; outline: as §2
Candida albicans [18] = experiment: Antifungal activity against Candida albicans ATCC 24433 after 24 hrs by microdilution method; assay type: functional; conditions: ATCC 24433, 24 h; outline: as §2
Candida albicans [19] = experiment: Fungicidal activity against Candida albicans ATCC 24433 after 24 hrs by microdilution method; assay type: functional; conditions: ATCC 24433, 24 h; outline: as §4
Nakaseomyces glabratus [20] = experiment: Induction of multibudding phenotype in Candida glabrata IFO0622 after 18 hrs by microscopy; assay type: functional, organism-based; outline: as §5
Candida albicans [21] = experiment: Inhibition of hyphal elongation of Candida albicans ATCC 24433 at 1 ug/ml after 6 hrs by microscopy; assay type: functional, organism-based; outline: as §3
Saccharomyces cerevisiae [22] = experiment: Inhibition of chitin synthesis in Saccharomyces cerevisiae AY-10 assessed as reduction in [14C]glucose incorporation at 0.078 to 1.25 ug/ml after 3 hrs; assay type: functional, organism-based; outline: as §1
Candida albicans [23] = experiment: Inhibition of hyphal elongation of Candida albicans ATCC 24433 at 1 ug/ml after 24 hrs by microscopy; assay type: functional, organism-based; outline: as §3
Saccharomyces cerevisiae [24] = experiment: Inhibition of mannan synthesis in Saccharomyces cerevisiae AY-10 assessed as reduction in [14C]glucose incorporation at 0.078 to 1.25 ug/ml after 3 hrs; assay type: functional, organism-based; outline: as §1
Candida albicans [25] = experiment: Inhibition of hyphal elongation of Candida albicans ATCC 24433 at 16 ug/ml after 24 hrs by microscopy; assay type: functional, organism-based; outline: as §3
Nakaseomyces glabratus [26] = experiment: Antifungal activity against Candida glabrata IFO0622 after 24 hrs by microdilution method; assay type: functional; conditions: IFO0622, 24 h; outline: as §2

What does the source list for `CCc1c(C)c(C#N)c2nc3ccccc3n2c1NCCN(CC)CC`?
inhibition (Saccharomyces cerevisiae [1]): inactive; Activity (Nakaseomyces glabratus [2]): Dose-dependent effect; MIC (Escherichia coli): > 32 µg/mL; MIC (Candida tropicalis): 8 µg/mL (≈ 22.9 µM); MIC50 (Candida tropicalis): 1 µg/mL (≈ 2.86 µM); MIC (Saccharomyces cerevisiae [3]): 8 µg/mL (≈ 22.9 µM); inhibition (Candida albicans [4]): Active; inhibition (Candida albicans [5]): Active; MIC (Saccharomyces cerevisiae [6]): 4 µg/mL (≈ 11.4 µM); MIC (Aspergillus fumigatus): > 32 µg/mL; MIC50 (Aspergillus fumigatus): > 32 µg/mL; GI50 (PC-6): > 16 µg/mL; MIC (Saccharomyces cerevisiae [7]): > 64 µg/mL; MIC (Candida albicans [8]): 32 µg/mL (≈ 91.6 µM); MIC50 (Candida albicans [8]): 16 µg/mL (≈ 45.8 µM); MFC (Nakaseomyces glabratus [9]): 32 µg/mL (≈ 91.6 µM); Activity (Saccharomyces cerevisiae [10]): Active; MFC (Saccharomyces cerevisiae [11]): > 32 µg/mL; MIC (Saccharomyces cerevisiae [12]): 2 µg/mL (≈ 5.72 µM); MIC (Saccharomyces cerevisiae [13]): 8 µg/mL (≈ 22.9 µM); MIC (Aspergillus terreus): > 32 µg/mL; MIC50 (Aspergillus terreus): > 32 µg/mL; MIC (Pichia kudriavzevii): 16 µg/mL (≈ 45.8 µM); MIC50 (Pichia kudriavzevii): 8 µg/mL (≈ 22.9 µM); MIC (Candida parapsilosis): > 32 µg/mL; MIC50 (Candida parapsilosis): 4 µg/mL (≈ 11.4 µM); MIC (Saccharomyces cerevisiae [14]): 4 µg/mL (≈ 11.4 µM); MIC (Saccharomyces cerevisiae [15]): 8 µg/mL (≈ 22.9 µM); inhibition (Saccharomyces cerevisiae [16]): inactive; Activity (Cryptococcus neoformans): inactive; MIC (Saccharomyces cerevisiae [17]): 2 µg/mL (≈ 5.72 µM); MIC (Kluyveromyces marxianus): 2 µg/mL (≈ 5.72 µM); MIC50 (Kluyveromyces marxianus): 1 µg/mL (≈ 2.86 µM); MIC (Candida albicans [18]): 32 µg/mL (≈ 91.6 µM); MIC50 (Candida albicans [18]): 8 µg/mL (≈ 22.9 µM); MFC (Candida albicans [19]): > 32 µg/mL; Activity (Nakaseomyces glabratus [20]): Active; inhibition (Candida albicans [21]): Active; inhibition (Saccharomyces cerevisiae [22]): inactive; inhibition (Candida albicans [23]): Active; inhibition (Saccharomyces cerevisiae [24]): inactive; inhibition (Candida albicans [25]): Active; MIC (Nakaseomyces glabratus [26]): 2 µg/mL (≈ 5.72 µM); MIC50 (Nakaseomyces glabratus [26]): 1 µg/mL (≈ 2.86 µM)
